From ChEMBL document CHEMBL1145778, “Novel alpha-melanocyte stimulating hormone peptide analogues with high candidacidal activity” (2003)
Non-standard residues stand in square brackets, D forms with d. Residues, ends and D or L forms follow the SMILES beside them. d2Nal = N[C@H](Cc1ccc2ccccc2c1)C(=O)O

These compounds were tested on Candida albicans (assay: Inhibition of Candida albicans at 100 uM concentration.).
Type: functional
Outline: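 Five C. albicans clinical isolates plus ATCC 24433, grown 48 h at 32 °C in Sabouraud dextrose broth to stationary phase, washed in distilled water. 1×10^6 yeast in water exposed to peptide at 10^-4 M final, 2 h at 37 °C; water controls. Diluted to ~100 organisms/mL, 1 mL plated on blood agar, 48 h at 37 °C, colonies counted. Triplicates.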

Question: With H-HFRWGAPV-NH2 as the compound, how does the inhibition at 100 µM read?
Answer: 26.2%

Question: How did the inhibition at 100 µM turn out when H-HFRWGKEV-NH2 was run?
Answer: 11.2%

Question: How did the inhibition at 100 µM turn out when `CC(C)[C@H](NC(=O)[C@H](Cc1ccccc1)NC(=O)[C@H](CCCCN)NC(=O)CNC(=O)[C@H](Cc1c[nH]c2ccccc12)NC(=O)[C@H](CCCNC(=N)N)NC(=O)[C@H](Cc1ccccc1)NC(=O)[C@@H](N)Cc1cnc[nH]1)C(N)=O` was run?
Answer: 97.5%

Question: For `CC(C)[C@H](NC(=O)[C@@H](Cc1ccccc1)NC(=O)[C@H](CCCCN)NC(=O)CNC(=O)[C@H](Cc1c[nH]c2ccccc12)NC(=O)[C@H](CCCN=C(N)N)NC(=O)[C@@H](Cc1ccc2ccccc2c1)NC(=O)[C@@H](N)Cc1c[nH]cn1)C(N)=O`, which inhibition at 100 µM is on record?
Answer: 99.7%

Question: Which inhibition at 100 µM does the source give for H-HFRWGKGV-NH2 here?
Answer: 41.8%

Question: `CC(C)[C@H](NC(=O)[C@@H](Cc1ccccc1)NC(=O)[C@H](CCCCN)NC(=O)CNC(=O)[C@H](Cc1c[nH]c2ccccc12)NC(=O)[C@H](CCCN=C(N)N)NC(=O)[C@H](Cc1ccccc1)NC(=O)[C@@H](N)Cc1c[nH]cn1)C(N)=O` was tested. Which inhibition at 100 µM did it give?
Answer: 90.8%

Question: With `CC(C)[C@H](NC(=O)[C@@H](CC(=O)O)NC(=O)[C@H](CCCCN)NC(=O)CNC(=O)[C@H](Cc1c[nH]c2ccccc12)NC(=O)[C@H](CCCN=C(N)N)NC(=O)[C@H](Cc1ccccc1)NC(=O)[C@@H](N)Cc1c[nH]cn1)C(N)=O` as the compound, how does the inhibition at 100 µM read?
Answer: 5.9%

Question: Which inhibition at 100 µM does the source give for `CC(C)[C@H](NC(=O)[C@H](C)NC(=O)[C@H](CCCCN)NC(=O)CNC(=O)[C@H](Cc1c[nH]c2ccccc12)NC(=O)[C@H](CCCN=C(N)N)NC(=O)[C@H](Cc1ccccc1)NC(=O)[C@@H](N)Cc1c[nH]cn1)C(N)=O` here?
Answer: 46.1%

Question: With `CC(C)[C@H](NC(=O)CNC(=O)[C@H](CCCCN)NC(=O)CNC(=O)[C@H](Cc1c[nH]c2ccccc12)NC(=O)[C@H](CCCN=C(N)N)NC(=O)[C@@H](Cc1ccc2ccccc2c1)NC(=O)[C@@H](N)Cc1c[nH]cn1)C(N)=O` as the compound, how does the inhibition at 100 µM read?
Answer: 36.2%

Question: Which inhibition at 100 µM does the source give for `CC(C)[C@@H](NC(=O)[C@H]1CCCN1C(=O)[C@H](CCCCN)NC(=O)CNC(=O)[C@H](Cc1c[nH]c2ccccc12)NC(=O)[C@H](CCCN=C(N)N)NC(=O)[C@H](Cc1ccccc1)NC(=O)[C@@H](N)Cc1c[nH]cn1)C(N)=O` here?
Answer: 82.5%

Question: How did the inhibition at 100 µM turn out when `CC(C)[C@H](NC(=O)[C@@H](C)NC(=O)[C@H](CCCCN)NC(=O)CNC(=O)[C@H](Cc1c[nH]c2ccccc12)NC(=O)[C@H](CCCN=C(N)N)NC(=O)[C@@H](Cc1ccc2ccccc2c1)NC(=O)[C@@H](N)Cc1c[nH]cn1)C(N)=O` was run?
Answer: 28%

Question: For H-HFRWGKSV-NH2, which inhibition at 100 µM is on record?
Answer: 32.3%

Question: Which inhibition at 100 µM does the source give for `CC(C)[C@H](NC(=O)[C@@H](C)NC(=O)[C@H](CCCCN)NC(=O)CNC(=O)[C@H](Cc1c[nH]c2ccccc12)NC(=O)[C@H](CCCN=C(N)N)NC(=O)[C@H](Cc1ccccc1)NC(=O)[C@@H](N)Cc1c[nH]cn1)C(N)=O` here?
Answer: 12.8%

Question: Which inhibition at 100 µM does the source give for H-HFRWGKPA-NH2 here?
Answer: 68.4%

Question: Which inhibition at 100 µM does the source give for `CC(C)[C@H](NC(=O)[C@H](CC(=O)O)NC(=O)[C@H](CCCCN)NC(=O)CNC(=O)[C@H](Cc1c[nH]c2ccccc12)NC(=O)[C@H](CCCN=C(N)N)NC(=O)[C@@H](Cc1ccc2ccccc2c1)NC(=O)[C@@H](N)Cc1c[nH]cn1)C(N)=O` here?
Answer: 16.8%

Question: `CC(C)[C@H](NC(=O)[C@@H](CC(=O)O)NC(=O)[C@H](CCCCN)NC(=O)CNC(=O)[C@H](Cc1c[nH]c2ccccc12)NC(=O)[C@H](CCCN=C(N)N)NC(=O)[C@@H](Cc1ccccc1)NC(=O)[C@@H](N)Cc1c[nH]cn1)C(N)=O` was tested. Which inhibition at 100 µM did it give?
Answer: 3.7%

Question: For `CC(C)[C@H](NC(=O)[C@@H](Cc1ccccc1)NC(=O)[C@H](CCCCN)NC(=O)CNC(=O)[C@H](Cc1c[nH]c2ccccc12)NC(=O)[C@H](CCCN=C(N)N)NC(=O)[C@@H](Cc1ccccc1)NC(=O)[C@@H](N)Cc1c[nH]cn1)C(N)=O`, which inhibition at 100 µM is on record?
Answer: 89.6%

Question: Which inhibition at 100 µM does the source give for `CC(C)[C@H](NC(=O)[C@H](C)NC(=O)[C@H](CCCCN)NC(=O)CNC(=O)[C@H](Cc1c[nH]c2ccccc12)NC(=O)[C@H](CCCN=C(N)N)NC(=O)[C@@H](Cc1ccc2ccccc2c1)NC(=O)[C@@H](N)Cc1c[nH]cn1)C(N)=O` here?
Answer: 69.2%

Question: How did the inhibition at 100 µM turn out when H-HFRWGKKV-NH2 was run?
Answer: 41%

Question: `CC(C)[C@H](NC(=O)[C@H](Cc1ccccc1)NC(=O)[C@H](CCCCN)NC(=O)CNC(=O)[C@H](Cc1c[nH]c2ccccc12)NC(=O)[C@H](CCCN=C(N)N)NC(=O)[C@@H](Cc1ccc2ccccc2c1)NC(=O)[C@@H](N)Cc1c[nH]cn1)C(N)=O` was tested. Which inhibition at 100 µM did it give?
Answer: 67.7%

Question: Which inhibition at 100 µM does the source give for `CC(C)[C@H](NC(=O)[C@H]1CCCN1C(=O)[C@H](CCCCN)NC(=O)CNC(=O)[C@H](Cc1c[nH]c2ccccc12)NC(=O)[C@H](CCCN=C(N)N)NC(=O)[C@@H](Cc1ccccc1)NC(=O)[C@@H](N)Cc1c[nH]cn1)C(N)=O` here?
Answer: 80.5%

Question: For `CC(C)[C@H](NC(=O)[C@H](CCCCN)NC(=O)[C@H](CCCCN)NC(=O)CNC(=O)[C@H](Cc1c[nH]c2ccccc12)NC(=O)[C@H](CCCN=C(N)N)NC(=O)[C@@H](Cc1ccc2ccccc2c1)NC(=O)[C@@H](N)Cc1c[nH]cn1)C(N)=O`, which inhibition at 100 µM is on record?
Answer: 83.8%

Question: How did the inhibition at 100 µM turn out when `CC(C)[C@H](NC(=O)[C@H](CC(=O)O)NC(=O)[C@H](CCCCN)NC(=O)CNC(=O)[C@H](Cc1c[nH]c2ccccc12)NC(=O)[C@H](CCCN=C(N)N)NC(=O)[C@H](Cc1ccccc1)NC(=O)[C@@H](N)Cc1c[nH]cn1)C(N)=O` was run?
Answer: 15.7%

Question: Which inhibition at 100 µM does the source give for `CC(C)[C@H](NC(=O)[C@H](Cc1ccccc1)NC(=O)[C@H](CCCCN)NC(=O)CNC(=O)[C@H](Cc1c[nH]c2ccccc12)NC(=O)[C@H](CCCN=C(N)N)NC(=O)[C@@H](Cc1ccccc1)NC(=O)[C@@H](N)Cc1c[nH]cn1)C(N)=O` here?
Answer: 77.7%

Question: Which inhibition at 100 µM does the source give for H-HFRWGKPL-NH2 here?
Answer: 87.4%

Question: For `CC(C)[C@H](NC(=O)[C@H](CCC(=O)O)NC(=O)[C@H](CCCCN)NC(=O)CNC(=O)[C@H](Cc1c[nH]c2ccccc12)NC(=O)[C@H](CCCN=C(N)N)NC(=O)[C@@H](Cc1ccc2ccccc2c1)NC(=O)[C@@H](N)Cc1c[nH]cn1)C(N)=O`, which inhibition at 100 µM is on record?
Answer: 32.3%

Question: How did the inhibition at 100 µM turn out when `CC(C)[C@H](NC(=O)[C@H](CO)NC(=O)[C@H](CCCCN)NC(=O)CNC(=O)[C@H](Cc1c[nH]c2ccccc12)NC(=O)[C@H](CCCN=C(N)N)NC(=O)[C@@H](Cc1ccc2ccccc2c1)NC(=O)[C@@H](N)Cc1c[nH]cn1)C(N)=O` was run?
Answer: 73.9%

Question: With `CC(C)[C@H](NC(=O)[C@@H]1CCCN1C(=O)[C@H](CCCCN)NC(=O)CNC(=O)[C@H](Cc1c[nH]c2ccccc12)NC(=O)[C@H](CCCN=C(N)N)NC(=O)[C@@H](Cc1ccc2ccccc2c1)NC(=O)[C@@H](N)Cc1c[nH]cn1)C(N)=O` (H-H[d2Nal]RWGKPV-NH2) as the compound, how does the inhibition at 100 µM read?
Answer: 95.3%
